Source: ChEMBL document CHEMBL1687800, “Emergence of metallo-β-lactamase NDM-1-producing multidrug-resistant Escherichia coli in Australia” (2010)
In brackets after ≈: the same amount, converted by molar mass.

Experiments:
Format in all cases: functional
[1] = system: Escherichia coli; experiment: Antibacterial activity against Escherichia coli isolate 271
How it was run: (§1)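 MICs of β-lactams read by Etest on Mueller-Hinton agar plates incubated at 37°C, with susceptibility categories assigned according to CLSI guidelines. Strains tested were a clinical urine isolate (E. coli 271), E. coli TOP10 carrying recombinant plasmid p271A expressing NDM-1, and the TOP10 reference strain.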

[2] = system: Escherichia coli; experiment: Antibacterial activity against Escherichia coli TOP10 expressing metallo-beta-lactamase NDM-1; how it was run: as §1
[3] = system: Escherichia coli; experiment: Antibacterial activity against Escherichia coli TOP10; how it was run: as §1

SMILES: CC1(C)S[C@@H]2[C@H](NC(=O)[C@H](N)c3ccc(O)cc3)C(=O)N2[C@H]1C(=O)O [AMOXICILLIN]
- MIC [1]: > 512 µg/mL
- MIC [2]: > 512 µg/mL
- MIC [3]: 4 µg/mL (≈ 10.9 µM)

SMILES: C[C@H]1[C@H](NC(=O)/C(=N\OC(C)(C)C(=O)O)c2csc(N)n2)C(=O)N1S(=O)(=O)O [AZTREONAM]
- MIC [1]: 64 µg/mL (≈ 147 µM)
- MIC [2]: 0.25 µg/mL (≈ 0.574 µM)

SMILES: CO/N=C(\C(=O)N[C@@H]1C(=O)N2C(C(=O)[O-])=C(C[N+]3(C)CCCC3)CS[C@H]12)c1csc(N)n1 [CEFEPIME]
- MIC [1]: 64 µg/mL (≈ 133 µM)
- MIC [2]: 16 µg/mL (≈ 33.3 µM)

SMILES: CO/N=C(\C(=O)N[C@@H]1C(=O)N2C(C(=O)O)=C(COC(C)=O)CS[C@H]12)c1csc(N)n1 [CEFOTAXIME]
- MIC [1]: 512 µg/mL (≈ 1120 µM)
- MIC [2]: 256 µg/mL (≈ 562 µM)
- MIC [3]: 0.12 µg/mL (≈ 0.263 µM)

SMILES: CO[C@@]1(NC(=O)Cc2cccs2)C(=O)N2C(C(=O)O)=C(COC(N)=O)CS[C@@H]21 [CEFOXITIN]
- MIC [1]: 512 µg/mL (≈ 1200 µM)
- MIC [2]: 256 µg/mL (≈ 599 µM)
- MIC [3]: 4 µg/mL (≈ 9.36 µM)

SMILES: CC(C)(O/N=C(\C(=O)N[C@@H]1C(=O)N2C(C(=O)[O-])=C(C[n+]3ccccc3)CS[C@H]12)c1csc(N)n1)C(=O)O [CEFTAZIDIME]
- MIC [1]: 256 µg/mL (≈ 468 µM)
- MIC [2]: 128 µg/mL (≈ 234 µM)
- MIC [3]: 0.06 µg/mL (≈ 0.11 µM)

SMILES: C[C@@H](O)[C@H]1C(=O)N2C(C(=O)O)=C(S[C@@H]3CN[C@H](C(=O)Nc4cccc(C(=O)O)c4)C3)[C@H](C)[C@H]12 [ERTAPENEM]
- MIC [1]: 32 µg/mL (≈ 67.3 µM)
- MIC [2]: 3 µg/mL (≈ 6.31 µM)
- MIC [3]: 0.06 µg/mL (≈ 0.126 µM)

SMILES: C[C@@H](O)[C@H]1C(=O)N2C(C(=O)O)=C(SCCNC=N)C[C@H]12 [IMIPENEM ANHYDROUS]
- MIC [1]: 6 µg/mL (≈ 20 µM)
- MIC [2]: 4 µg/mL (≈ 13.4 µM)

SMILES: C[C@@H](O)[C@H]1C(=O)N2C(C(=O)O)=C(S[C@@H]3CN[C@H](C(=O)N(C)C)C3)[C@H](C)[C@H]12 [MEROPENEM]
- MIC [1]: 16 µg/mL (≈ 41.7 µM)
- MIC [2]: 3 µg/mL (≈ 7.82 µM)
- MIC [3]: 0.06 µg/mL (≈ 0.156 µM)

SMILES: CCN1CCN(C(=O)N[C@@H](C(=O)N[C@@H]2C(=O)N3[C@@H]2SC(C)(C)[C@@H]3C(=O)O)c2ccccc2)C(=O)C1=O [PIPERACILLIN]
- MIC [1]: > 512 µg/mL
- MIC [2]: 512 µg/mL (≈ 989 µM)
- MIC [3]: 1 µg/mL (≈ 1.93 µM)

SMILES: CC1(C)S[C@@H]2[C@H](NC(=O)[C@H](C(=O)O)c3ccsc3)C(=O)N2[C@H]1C(=O)O [TICARCILLIN]
- MIC [1]: > 512 µg/mL
- MIC [2]: > 512 µg/mL
- MIC [3]: 4 µg/mL (≈ 10.4 µM)
